Experimental data published in ChEMBL document CHEMBL1148452, “Fluoroartemisinin: trifluoromethyl analogues of artemether and artesunate” (J Med Chem, 2004).
Values joined by “and” are separate entries in the source; they are usually repeats but may differ in a detail not shown here. Equal entries are not always repeated.

Tests used:
Mus musculus [1] = test: (§1) Percentage uM/kg); assay type: functional; design: concentration or dose not given beside the values
How it was run: (§2)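 Female ICR (CD-1) mice (18–20 g) infected with P. berghei NK 173, following Peters' 4-day test. Dosing was intraperitoneal for 4 days, with four to five mice per group. Parasitemia was counted and inhibition calculated against infected untreated controls. Survey dose 35.5 μmol/kg. ED50/ED90 came from doses of 0.5–10 mg/kg, with parasitemia read on day 4.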

Plasmodium falciparum = test: In vitro antimalarial activity against Plasmodium falciparum FCB1; assay type: functional, organism-based
How it was run: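 P. falciparum FCB1 (chloroquine-resistant) cultured continuously in human erythrocytes. Ring-synchronized cultures at 1% parasitemia and 1% final hematocrit were exposed to serial dilutions, with methanol or DMSO ≤0.1%. Cultures received [3H]-hypoxanthine and were incubated 48 h at 37 °C. Incorporated radioactivity was compared with drug-free controls, and IC50 was taken by nonlinear regression of log(dose)-response. Mean of three experiments.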

Mus musculus [2] = test: as §1; assay type: functional; how it was run: as §2
Mus musculus [3] = test: as §1; assay type: functional; how it was run: as §2; remark: listed apart in the source
Mus musculus [4] = test: as §1; assay type: functional; how it was run: as §2; remark: listed apart in the source
Mus musculus [5] = test: as §1; assay type: functional; how it was run: as §2; remark: listed apart in the source
[6] = Plasmatic Half-life after intravenous administration to rat; assay type: ADME, organism-based; conditions: plasma
[7] = Half-life at pH 1; assay type: ADME; conditions: buffer
Mus musculus [8] = test: as §1; assay type: functional; how it was run: as §2; remark: listed apart in the source
Mus musculus [9] = test: (§3) In vivo antimalarial activity against Plasmodium berghei NK173 infected mice (Mus musculus) administered intraperitoneal. at the end of 4 day; assay type: functional; conditions: ip, 96 h; how it was run: as §2
Mus musculus [10] = test: In vivo antimalarial activity against Plasmodium berghei NK 173 infected mice (Mus musculus) administered i.p. at the end of 4 day; assay type: functional; how it was run: as §2
Mus musculus [11] = test: In vivo antimalarial activity against Plasmodium berghei NK173 infected mice (Mus musculus) administered intraperitoneally. at the end of 4 day; assay type: functional; conditions: ip, 96 h
How it was run: (§4)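 Female ICR (CD-1) mice (18–20 g), 4–5 per group, infected with P. berghei NK 173 and dosed intraperitoneally for 4 days at 0.5 to 10 mg/kg (Peters protocol). Parasitemia was counted at day 4, and inhibition was calculated against infected untreated controls. ED50 and ED90 were derived from these counts.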

Mus musculus [12] = test: as §3; assay type: functional; how it was run: as §4
[13] = Mus musculus, ip, 96 h, read-out: ED90

Row | Structure (SMILES) | Parasitemia (Mus musculus [1]) [%] | IC50 (Plasmodium falciparum) [nM] | Parasitemia (Mus musculus [2]) [%] | Parasitemia (Mus musculus [3]) [%] | Parasitemia (Mus musculus [4]) [%] | Parasitemia (Mus musculus [5]) [%] | half-life [6] [h] | half-life [7] [h] | Parasitemia (Mus musculus [8]) [%] | ED50 (Mus musculus [9]) | ED90 (Mus musculus [10]) [µM/kg] | ED90 (Mus musculus [10]; [13]) [mg/kg] | ED50 (Mus musculus [11]) | ED90 (Mus musculus [12]) [µM/kg] | ED90 (Mus musculus [12]; [13]) [mg/kg]
1 | C[C@@H]1CC[C@H]2[C@@H](C)[C@](OCC(=O)O)(C(F)(F)F)OC3O[C@]4(C)CC[C@@H]1[C@]32OO4 (some centres undefined) | 47.5 | 30.4 |  |  |  |  |  |  |  |  |  |  |  |  | 
2 | C[C@@H]1CCC2[C@@H](C)[C@](OO)(C(F)(F)F)OC3O[C@]4(C)CCC1[C@]32OO4 (some centres undefined) | 5.5 | 13.2 | 36.8 | 41.7 | 28.3 |  |  |  |  |  |  |  |  |  | 
3 | C[C@@H]1CC[C@H]2[C@@H](C)[C@](O)(C(F)(F)F)O[C@@H]3O[C@]4(C)CC[C@@H]1[C@]32OO4 | 4 | 9.4 |  |  | 10.7 | 22.1 | 1.43 |  |  |  |  |  |  |  | 
4 | C[C@@H]1CCC2[C@@H](C)[C@](OCC(F)(F)F)(C(F)(F)F)OC3O[C@]4(C)CCC1[C@]32OO4 (some centres undefined) | 0 | 8.3 |  |  | 0 |  |  | 215 |  |  |  |  |  |  | 
5 | CO[C@@]1(C(F)(F)F)OC2O[C@]3(C)CCC4[C@H](C)CCC([C@H]1C)[C@@]24OO3 (some centres undefined) | 0 | 0.8 |  |  | 0 | 0 |  | 660 | 0 | 1.25 mg/kg and 3.4 µmol/kg | 17.5 | 6.4 |  |  | 
6 | C[C@@H]1CC[C@H]2[C@@H](C)[C@](OCC=O)(C(F)(F)F)OC3O[C@]4(C)CC[C@@H]1[C@]32OO4 (some centres undefined) | 0.2 | 21.4 | 46.8 | 26.8 | 7.8 |  |  |  | 29.6 |  |  |  |  |  | 
7 | CCO[C@@]1(C(F)(F)F)OC2O[C@]3(C)CCC4[C@H](C)CCC([C@H]1C)[C@@]24OO3 (some centres undefined) | 0 | 3.3 |  |  | 0 | 0 |  | 500 | 3.8 |  |  |  |  |  | 
8 | C[C@@H]1CCC2[C@@H](C)[C@@H](O)OC3O[C@]4(C)CCC1[C@]32OO4 (some centres undefined) |  |  |  |  |  |  | 0.438 |  |  |  |  |  |  |  | 
9 | COC1O[C@@H]2O[C@]3(C)CCC4[C@H](C)CCC([C@H]1C)[C@]42OO3 (some centres undefined) | 2.2 | 3.5 | 48.1 | 39.2 | 5.5 |  |  |  |  |  |  |  | 2.5 mg/kg and 8.4 µmol/kg | 28.5 | 8.5
10 | C[C@@H]1CC[C@H]2[C@@H](C)[C@](OCC(O)CO)(C(F)(F)F)OC3O[C@]4(C)CC[C@@H]1[C@]32OO4 (some centres undefined) | 2.1 | 0.9 |  | 28.8 | 12.1 | 46.3 |  |  |  |  |  |  |  |  | 
11 | C[C@@H]1CC[C@H]2[C@@H](C)[C@](OCc3ccc(C(=O)[O-])cc3)(C(F)(F)F)OC3O[C@]4(C)CC[C@@H]1[C@]32OO4.[Na+] (some centres undefined) | 25.9 | 10.6 | 25.6 | 34.9 | 26.8 |  |  | 680 |  |  |  |  |  |  | 
12 | COc1ccc(N[C@@]2(C(F)(F)F)OC3O[C@]4(C)CCC5[C@H](C)CCC([C@H]2C)[C@@]35OO4)cc1 (some centres undefined) | 0 | 12.3 | 8.1 | 0.1 | 0 |  |  | 30 | 0 |  |  |  |  |  | 
